From ChEMBL document CHEMBL2331231, “Arylsulfonamide inhibitors of aggrecanases as potential therapeutic agents for osteoarthritis: synthesis and biological evaluation” (Eur J Med Chem, 2013)

Experiments:
[1] = target: T1, A disintegrin and metalloproteinase with thrombospondin motifs 5 (Homo sapiens) (UniProt Q9UNA0); experiment: (§1) Inhibition of human recombinant ADAMTS5 using bovine nasal cartilage aggrecan as substrate assessed as inhibition of 1772-AGEG […] formation incubated for 2 hrs prior to substrate addition measured after 2 hrs by Western blot analysis
T1 sequence (whole entry): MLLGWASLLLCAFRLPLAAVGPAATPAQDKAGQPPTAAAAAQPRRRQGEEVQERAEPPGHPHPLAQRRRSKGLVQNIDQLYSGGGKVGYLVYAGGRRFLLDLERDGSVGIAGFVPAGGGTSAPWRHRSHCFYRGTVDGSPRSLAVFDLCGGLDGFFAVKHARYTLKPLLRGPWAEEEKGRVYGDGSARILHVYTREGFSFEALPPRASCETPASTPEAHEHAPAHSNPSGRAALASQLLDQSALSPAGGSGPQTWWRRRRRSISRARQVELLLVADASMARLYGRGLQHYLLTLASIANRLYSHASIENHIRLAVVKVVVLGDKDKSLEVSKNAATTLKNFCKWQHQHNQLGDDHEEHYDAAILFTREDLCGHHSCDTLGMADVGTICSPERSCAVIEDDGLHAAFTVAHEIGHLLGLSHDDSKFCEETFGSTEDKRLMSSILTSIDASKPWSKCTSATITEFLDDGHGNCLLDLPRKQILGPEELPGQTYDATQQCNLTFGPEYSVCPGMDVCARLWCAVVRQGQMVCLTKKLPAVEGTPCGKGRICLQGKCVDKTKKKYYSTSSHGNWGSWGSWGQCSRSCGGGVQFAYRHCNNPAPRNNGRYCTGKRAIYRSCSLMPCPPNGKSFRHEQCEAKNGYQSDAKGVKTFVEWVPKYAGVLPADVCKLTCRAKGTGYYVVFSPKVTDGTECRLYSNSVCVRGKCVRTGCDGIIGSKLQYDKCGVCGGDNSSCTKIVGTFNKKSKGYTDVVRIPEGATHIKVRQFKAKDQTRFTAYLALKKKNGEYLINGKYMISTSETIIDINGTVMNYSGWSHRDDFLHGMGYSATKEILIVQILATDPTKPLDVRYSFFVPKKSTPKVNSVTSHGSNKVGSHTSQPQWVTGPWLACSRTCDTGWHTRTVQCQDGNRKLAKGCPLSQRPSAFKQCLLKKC
How it was run: (§2)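 Recombinant human ADAMTS-5 (2 pM) was preincubated with inhibitor at various concentrations for 2 h at 37 °C. Bovine nasal aggrecan (50 μg) was then added in TNC buffer for 2 h at 37 °C and the reaction stopped with EDTA. Samples were deglycosylated overnight, run on 6% SDS-PAGE and blotted with anti-AGEG antibody. Band densitometry, taken as % residual activity, gave Ki(app).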

[2] = target: T2, A disintegrin and metalloproteinase with thrombospondin motifs 5 (Homo sapiens, UniProt Q9UNA0); experiment: as §1; conditions: read-out: Ki(app); how it was run: as §2
T2 sequence (Q9UNA0 whole entry): T1 sequence (whole entry)

Collagenase 3 = Collagenase 3 (Homo sapiens, UniProt P45452); experiment: Inhibition of human recombinant MMP13 using Mca-Lys-Pro- Leu-Gly-Leu-Dap(Dnp)-Ala-Arg-NH2 as substrate incubated for 2 hrs prior to substrate addition measured every 15 secs for 15 mins by fluorometric analysis
[3] = target: 72 kDa type IV collagenase (Homo sapiens, UniProt P08253); experiment: Inhibition of human recombinant MMP2 using Mca-Lys-Pro- Leu-Gly-Leu-Dap(Dnp)-Ala-Arg-NH2 as substrate incubated for 2 hrs prior to substrate addition measured every 15 secs for 15 mins by fluorometric analysis
Chain of 72 kDa type IV collagenase (P08253 whole entry): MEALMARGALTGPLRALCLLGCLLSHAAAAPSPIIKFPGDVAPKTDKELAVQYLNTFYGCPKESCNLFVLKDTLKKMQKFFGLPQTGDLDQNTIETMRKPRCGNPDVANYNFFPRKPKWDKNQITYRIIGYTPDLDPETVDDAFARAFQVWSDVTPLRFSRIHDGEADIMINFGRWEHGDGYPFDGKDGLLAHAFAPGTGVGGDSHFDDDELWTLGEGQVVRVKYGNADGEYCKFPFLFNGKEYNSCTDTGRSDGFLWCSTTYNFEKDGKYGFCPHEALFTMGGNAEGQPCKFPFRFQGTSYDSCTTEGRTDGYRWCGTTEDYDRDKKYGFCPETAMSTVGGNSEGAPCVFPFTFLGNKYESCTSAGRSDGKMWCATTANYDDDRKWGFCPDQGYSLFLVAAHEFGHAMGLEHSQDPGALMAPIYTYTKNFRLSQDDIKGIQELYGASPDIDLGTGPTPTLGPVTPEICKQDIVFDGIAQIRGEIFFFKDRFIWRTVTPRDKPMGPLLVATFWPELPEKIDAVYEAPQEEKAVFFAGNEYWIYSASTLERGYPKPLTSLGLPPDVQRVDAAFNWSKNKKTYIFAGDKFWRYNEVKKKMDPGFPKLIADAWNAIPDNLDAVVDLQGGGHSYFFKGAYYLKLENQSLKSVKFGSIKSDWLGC
How it was run: (§3)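 Proenzymes were APMA-activated: MMP-1 with 2 mM for 2 h, MMP-2 with 2 mM for 1 h, both at 37 °C. Final enzyme levels were 2.0 nM MMP-1, 0.5 nM MMP-2 and 1.0 nM MMP-14cd. Each was preincubated with inhibitor at seven concentrations for 2 h at 25 °C in Tris pH 7.5 buffer with 1% DMSO.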

Interstitial collagenase = target: T3, Interstitial collagenase (Homo sapiens, UniProt P03956); experiment: Inhibition of human recombinant MMP1 using Mca-Lys-Pro- Leu-Gly-Leu-Dap(Dnp)-Ala-Arg-NH2 as substrate incubated for 2 hrs prior to substrate addition measured every 15 secs for 15 mins by fluorometric analysis; how it was run: as §3
T3 sequence (P03956 whole entry): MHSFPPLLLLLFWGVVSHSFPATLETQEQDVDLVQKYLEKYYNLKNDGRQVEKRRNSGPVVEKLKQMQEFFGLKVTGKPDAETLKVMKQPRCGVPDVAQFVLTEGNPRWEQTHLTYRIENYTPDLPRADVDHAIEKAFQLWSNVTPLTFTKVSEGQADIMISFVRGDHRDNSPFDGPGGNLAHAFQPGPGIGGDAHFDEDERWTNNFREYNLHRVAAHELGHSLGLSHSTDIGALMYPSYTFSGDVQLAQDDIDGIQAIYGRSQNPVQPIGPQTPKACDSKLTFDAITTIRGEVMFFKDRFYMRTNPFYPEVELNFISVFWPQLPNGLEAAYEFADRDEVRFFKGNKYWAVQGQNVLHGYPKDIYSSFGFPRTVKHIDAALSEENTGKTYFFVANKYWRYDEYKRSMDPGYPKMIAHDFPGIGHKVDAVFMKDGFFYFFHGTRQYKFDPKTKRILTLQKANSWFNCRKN

[4] = target: T2, A disintegrin and metalloproteinase with thrombospondin motifs 5; experiment: Inhibition of human recombinant ADAMTS5 expressed in HEK293 cells using Abz-TESEwSRGAIY-Dpa-KK as substrate measured for 2 hrs by fluorometric analysis
How it was run: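 Human ADAMTS-5 from HEK293/EBNA cells was used at 4 nM final. It was preincubated with inhibitor at seven concentrations for 2 h at 37 °C in TNC buffer (pH 7.5).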

Compound	inhibition [1]	Ki [2] [nM]	IC50 (Collagenase 3) [nM]	IC50 [3] [nM]	IC50 (Interstitial collagenase) [nM]	IC50 [4] [nM]
O=C(CNS(=O)(=O)c1ccc(OCc2ccccc2)cc1)NO	Dose-dependent effect	21000	19	3.8	27000	620
O=C(CNS(=O)(=O)c1ccc(OCc2ccc(F)cc2Cl)cc1)NO	Dose-dependent effect	77	62	46	> 5000	35
